Experiment [1] concerns the target T1, Fatty-acid amide hydrolase 1 (Rattus norvegicus) (UniProt P97612).
T1 sequence (whole entry): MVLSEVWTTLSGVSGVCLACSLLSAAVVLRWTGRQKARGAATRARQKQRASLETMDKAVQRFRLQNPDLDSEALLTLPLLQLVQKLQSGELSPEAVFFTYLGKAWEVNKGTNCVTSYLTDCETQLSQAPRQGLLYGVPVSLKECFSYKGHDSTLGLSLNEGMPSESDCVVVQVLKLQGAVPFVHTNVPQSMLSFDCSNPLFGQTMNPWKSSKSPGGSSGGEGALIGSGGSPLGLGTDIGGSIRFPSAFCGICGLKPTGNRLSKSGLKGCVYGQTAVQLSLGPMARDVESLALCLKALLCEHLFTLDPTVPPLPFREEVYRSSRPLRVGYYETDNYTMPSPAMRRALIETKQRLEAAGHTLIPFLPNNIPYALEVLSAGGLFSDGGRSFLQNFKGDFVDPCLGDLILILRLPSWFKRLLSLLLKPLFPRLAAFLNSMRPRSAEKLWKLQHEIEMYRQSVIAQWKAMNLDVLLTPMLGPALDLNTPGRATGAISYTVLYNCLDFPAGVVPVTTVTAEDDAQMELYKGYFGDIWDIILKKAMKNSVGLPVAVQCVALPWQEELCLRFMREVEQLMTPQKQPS
Kind of experiment: Reversible inhibition of rat brain FAAH at 0.03 to 1 uM using [3H]AEA as substrate preincubated for 60 mins followed by 20 fold compound dilution and subsequent substrate addition by liquid scintillation counting analysis. The method, boiled down:
(§1)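 Rat brain homogenate at 20-fold normal strength was preincubated with vehicle or compound for 60 min, then diluted 20-fold and assayed with [3H]AEA for 10 min at 37 °C. In parallel, compound was added to vehicle-preincubated aliquots at the post-dilution free concentrations and at the undiluted final concentrations. Tritium was counted after charcoal separation.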

Experiment [2] addresses T1, Fatty-acid amide hydrolase 1 (Rattus norvegicus). In words: Inhibition of rat brain FAAH using [3H]AEA as substrate after 10 mins in presence of N-(3-Methylpyridin-2-yl)-2-(4-((2-(trifluoromethyl)pyridin-4-yl)amino)phenyl)propanamide by liquid scintillation counting analysis. In outline:
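Rat (Wistar or Sprague-Dawley) brain homogenate without cerebella, washed and pre-incubated 15 min at 37 °C to clear endogenous substrate. Compound (in ethanol or DMSO) was mixed with 1 µg protein on ice in 10 mM Tris-HCl, 1 mM EDTA, pH 7.4. Reaction used 0.5 µM [3H]AEA with fatty acid-free BSA for 10 min at 37 °C. It was stopped with charcoal/HCl, and supernatant tritium was counted. ≥5 half-log concentrations, ≥3 experiments; maximum inhibition = 100 − fitted bottom.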

The target in experiment [3] is T2, Fatty-acid amide hydrolase 1 (Mus musculus) (UniProt O08914).
T2 sequence (whole entry): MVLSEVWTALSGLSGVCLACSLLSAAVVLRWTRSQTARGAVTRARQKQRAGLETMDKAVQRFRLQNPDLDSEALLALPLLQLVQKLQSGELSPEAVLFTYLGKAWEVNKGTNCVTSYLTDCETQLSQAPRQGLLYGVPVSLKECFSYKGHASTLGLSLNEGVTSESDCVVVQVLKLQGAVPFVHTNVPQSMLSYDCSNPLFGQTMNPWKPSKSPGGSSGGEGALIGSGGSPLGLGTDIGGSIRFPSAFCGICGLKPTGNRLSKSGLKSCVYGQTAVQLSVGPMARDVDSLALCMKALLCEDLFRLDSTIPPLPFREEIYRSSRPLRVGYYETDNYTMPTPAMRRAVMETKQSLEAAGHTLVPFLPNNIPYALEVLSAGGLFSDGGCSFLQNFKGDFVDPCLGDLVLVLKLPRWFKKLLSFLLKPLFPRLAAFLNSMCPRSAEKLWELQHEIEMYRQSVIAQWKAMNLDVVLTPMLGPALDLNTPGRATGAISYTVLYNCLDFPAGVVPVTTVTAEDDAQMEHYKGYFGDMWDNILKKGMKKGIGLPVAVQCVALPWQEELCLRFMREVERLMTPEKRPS
Kind of experiment: Inhibition of B6CBAF1/J mouse brain FAAH using [3H]AEA as substrate after 10 mins in presence of N-(3-Methylpyridin-2-yl)-2-(4-((2-(trifluoromethyl)pyridin-4-yl)amino)phenyl)propanamide by Dixon plot analysis. In outline: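 Kinetic study in brain homogenate from male B6CBAF1/J mice (0.3 µg protein per assay). [3H]AEA hydrolysis ran for 10 min at 37 °C in Tris-EDTA buffer, pH 7.4, with the AEA:fatty acid-free BSA ratio held at 1:~4.5. Products were separated on charcoal and counted by scintillation. Competitive, mixed-type and non-competitive fits were compared by Akaike's criterion.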

Experiment [4] concerns the target T3, Prostaglandin G/H synthase 1 (Ovis aries) (UniProt P05979).
T3 sequence (whole entry): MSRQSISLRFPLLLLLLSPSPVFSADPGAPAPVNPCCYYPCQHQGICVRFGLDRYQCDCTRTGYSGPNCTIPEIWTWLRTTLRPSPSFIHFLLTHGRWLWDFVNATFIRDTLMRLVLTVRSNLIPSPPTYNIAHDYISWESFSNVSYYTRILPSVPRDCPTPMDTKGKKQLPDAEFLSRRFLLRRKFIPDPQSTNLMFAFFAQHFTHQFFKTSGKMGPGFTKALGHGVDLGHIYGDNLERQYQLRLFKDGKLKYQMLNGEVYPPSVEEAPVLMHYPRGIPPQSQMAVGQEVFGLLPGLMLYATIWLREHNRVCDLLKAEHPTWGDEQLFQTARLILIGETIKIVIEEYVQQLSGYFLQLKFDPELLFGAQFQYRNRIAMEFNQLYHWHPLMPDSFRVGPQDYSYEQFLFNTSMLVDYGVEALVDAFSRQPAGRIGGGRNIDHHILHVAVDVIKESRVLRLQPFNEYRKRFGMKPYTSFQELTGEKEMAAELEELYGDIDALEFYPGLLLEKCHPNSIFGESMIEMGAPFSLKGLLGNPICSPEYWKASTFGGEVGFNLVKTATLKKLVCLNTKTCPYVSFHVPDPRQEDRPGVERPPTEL
Kind of experiment: Inhibition of ovine COX1 using arachidonic acid as substrate after 5 mins. In outline: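 Oxygen-electrode assay at room temperature in 0.1 M Tris-HCl, pH 7.4, with 1 µM haematin, 2 mM phenol, 5 mM EDTA and 10 µM (final) arachidonic acid or 2-AG. Compound in EtOH was added and a 5 min baseline recorded. The reaction was started with ovine COX-1 or human recombinant COX-2 (200 U), and oxygen consumption was read in 10 s blocks. Means ± SEM, n = 3-4.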

The species named for experiment [5] is Homo sapiens. Kind of experiment: Selectivity ratio of IC50 for FAAH T488A mutant (unknown origin) expressed in human HeLa cells after 2 hrs to IC50 for FAAH (unknown origin) expressed in human HeLa cells transfected with empty vector after 2 hrs. Format: cell-based.
In experiment [6] the target is T1, Fatty-acid amide hydrolase 1 (Rattus norvegicus). Kind of experiment: Reversible inhibition of rat brain FAAH at 0.2 to 2 uM using [3H]AEA as substrate preincubated for 60 mins followed by 20 fold compound dilution and subsequent substrate addition by liquid scintillation counting analysis. In outline: as §1

The structures appear in SMILES notation. The source made the active and inactive calls.

As to `CC(C(=O)Nc1ncccc1Cl)c1ccc(Nc2ccnc(C(F)(F)F)c2)cc1` (stereo unspecified), the inhibition entry in experiment [1], in experiment [2] and in experiment [3] was “Active” in each case.
Take `Cc1cccnc1NC(=O)C(C)c1ccc(Nc2ccnc(C(F)(F)F)c2)cc1` (stereo unspecified): the inhibition entry in experiment [4] is “inactive”. For the same compound, the Ratio IC50 in experiment [5] amounted to 3.8. Also, the inhibition result in experiment [6] was “Active”.

The record behind these values is ChEMBL document CHEMBL4138113, “Novel propanamides as fatty acid amide hydrolase inhibitors” (Eur J Med Chem, 2017).
